Assay [1] has as its system P. aeruginosa PAK mexAB-oprM, EDDHA, OD600 growth, 28 h. As to the kind of experiment: mexAB-oprM mutant growth inhibition with EDDHA – PAK mexAB-OprM pump mutant, OD600, dry powder, set 2, dose response (AID 624104). Summed up: (§1)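 Compound: series, final 15 nM to 100 µM / Test system: overnight bacterial culture diluted to OD600 0.05 as inoculum / Times: 28 h at 30 °C / Medium: succinate M9 medium, pH 7.0, containing 2 µM EDDHA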

Assay in assay [2]: as above
The note with it: P. aeruginosa PAK mexAB-oprM, EDDHA, OD600 growth, 28 h; at 100 µM (top of the series). Summed up:
as §1

22 molecules from PubChem BioAssay AID624104 (Broad Institute, 2012) can be followed below.

Molecules are shown by their SMILES. Activity calls are given as the source filed them.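 How the source made its calls: active means fitted curve reaches a 35% growth drop -35 below twice the top tested dose; inactive means activity in the wrong direction, or the rest.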

Regarding `N#CC(c1cccc(C(F)(F)F)n1)c1ccc(Cl)cc1F` (configuration not stated), the AC35 in assay [1] was 2.45 µM.
With `CN(C)CCCC(C#N)c1ccc(Cl)cc1` (configuration not stated), the activity change, negative = growth inhibition in assay [2] is -0.114% (inactive).
Still for that read-out and setting: the same measure for `Clc1ccc(C(c2cccc(Cl)n2)c2nn[nH]n2)cc1` (configuration not stated): 11.2% (inactive).
Regarding `COCCOCCC(C#N)c1ccc(F)cc1` (configuration not stated), the AC35 in assay [1] is 5.24 µM.
Still for that read-out and setting: the same measure for `N#CC1c2ccc(Cl)cc2CCc2cccnc21` (configuration not stated): 32.8 µM.
The same measure, in the same setting: for `COCCC(C#N)c1ccc(F)cc1` (configuration not stated) the value was 28.3 µM.
`N#CC(c1ccc(C(F)(F)F)c(Cl)n1)c1ccccc1OC(F)(F)F` (configuration not stated): the activity change, negative = growth inhibition in assay [2] is -25.9% (inactive).
In the case of `N#CC(c1ccc(Cl)cc1)c1ncccc1Cl` (configuration not stated), the AC35 in assay [1] is 0.923 µM.
Still for that read-out and setting: the same measure for `N#CC(c1ccc(Cl)cc1)c1cccc(Cl)n1` (configuration not stated): 1.97 µM; for `N#Cc1cccc(C(C#N)c2ccc(F)cc2)n1` (configuration not stated): 8.88 µM.
For the molecule `N#CC(c1ccc(F)cc1)c1cccc(C(F)(F)F)n1` (configuration not stated), the AC35 in assay [1] is 0.839 µM.
On the same count and under the same terms, for `CCCCC(C#N)c1ccc(Cl)cn1` (configuration not stated) the value was 42.3 µM.
`COCCOCCC(C#N)c1ccc(Cl)cc1` (configuration not stated): the activity change, negative = growth inhibition in assay [2] was -10% (inactive).
Take `CCCCC(C#N)c1ccc(F)cn1` (configuration not stated): in assay [1], the AC35 is 18.7 µM.
For the molecule `CCCCC(c1ccc(Cl)cc1)c1nn[nH]n1` (configuration not stated), in assay [1], the AC35 was 25.2 µM.
On the same count and under the same terms, for `N#CC(c1ccc(F)cc1)c1cccc(Cl)n1` (configuration not stated) the value was 2.09 µM; for `N#CC(c1ccc(Cl)cc1)c1ccccn1` (configuration not stated), 5.72 µM.
Regarding `CN(C)CCCC(C#N)c1ccc(F)cc1` (configuration not stated), the AC35 in assay [1] was 6.4 µM.
`N#CC(c1ccc(Cl)cc1)c1cccc(C(F)(F)F)n1` (configuration not stated): the AC35 in assay [1] was 1.45 µM.
Same read-out and setting: for `N#CC(c1cccc(Cl)n1)c1ccc(Cl)cc1F` (configuration not stated) the value was 1.52 µM; for `COCCC(C#N)c1ccc(Cl)cc1` (configuration not stated), 40.2 µM.
Regarding `CCCCC(C#N)c1ccc(F)cc1` (configuration not stated), the AC35 in assay [1] was 33.5 µM.
